Results from ChEMBL document CHEMBL4513216, “Probing the Open Global Health Chemical Diversity Library for Multistage-Active Starting Points for Next-Generation Antimalarials” (ACS Infect Dis, 2020).

Experiment: Toxicity liver stage against HepG2, at 10uM
Type: cell-based
Set-up: test concentration 10 uM, cell line HepG2-A16-CD81EGFP
Conditions: human, HepG2-A16-CD81EGFP cells; read-out: INHIBITION
Method in brief: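 Uninfected HepG2-A16-CD81EGFP cells, 3 × 10^3 per well, 1536-well, plated on prespotted compound at 10 μM final, parasite-free screening media added to match infected plates; puromycin 10 μM positive, DMSO 0.5% negative; run in parallel with 48 h PbLuc assay at 37 °C, 5% CO2; viability by CellTiter-Glo luminescence, normalized to controls.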

Row | Compound | cytotoxicity at 10 µM
1 | CCc1ccc(C2CC(=O)Nc3c2c(=O)n(C)c2ncnn32)cc1 (configuration not stated) | 8.16%
2 | N#Cc1ncn(CCC(=O)Nc2ccc(Cl)cc2F)n1 | -8.94%
3 | CN1CCN2C(=O)N(C3CCCCC3)C[C@H]2C1 | -3.1%
4 | O=C(CCC(=O)Nc1nnc(C(F)(F)F)s1)NCC1CCCO1 (configuration not stated) | 4.65%
5 | CCOC(=O)C1CC2(CCCC2)N2CCC(=O)N12 (configuration not stated) | 1.53%
6 | O=C(C1CC1)N(Cc1ccc2cc[nH]c2c1)C1CC1 | -2.98%
7 | Cc1nnc(SCC(=O)c2cc3c(cc2Cl)NC(=O)C3)o1 | -5.28%
8 | Cc1cc(C)n(-c2cccc(C(=O)Nc3n[nH]c(C4CCCO4)n3)c2)n1 (configuration not stated) | -4.44%
9 | COc1ccccc1C(O)Cn1cc(C(=O)NCc2ccco2)nn1 (configuration not stated) | -6.03%
10 | O=C1COC2(CCN(C(=O)c3ccoc3)CC2)CN1Cc1cccnc1 | 5.29%
11 | CN(CC1CC1)c1ccc2ccc(C(=O)NC3CCCCC3)cn12 | -0.567%
12 | N#CCC(=O)NCc1nnc2n1CCN(Cc1cccs1)C2 | -136%
13 | COCc1ncn2c1CN(S(=O)(=O)c1cccs1)CCC2 | 6.82%
14 | O=C1NCC[C@]12CN(Cc1ccco1)C[C@H]2c1ccccc1 | -139%
15 | Cc1ccc(NC(=O)Cc2cnc3n(C)c(=O)[nH]c(=O)n23)cc1 | 8.24%
16 | COc1ccc(C)cc1S(=O)(=O)NCC(c1cccn1C)N(C)C (configuration not stated) | -11.9%
17 | O=S(=O)(c1cccnc1)N1CCN(CCn2ccnc2)CC1 | -31.2%
18 | O=C1CC(c2cccc(O)c2)c2sc(C(=O)O)c(-c3ccccc3)c2N1 (configuration not stated) | 6.33%
19 | CC(C)CCNC(=O)c1sccc1N(C)S(=O)(=O)c1ccccc1 | 9.33%
20 | CCN1Cc2c(C(=O)NCC3CC3)ncn2-c2ccccc2S1(=O)=O | -12.2%
21 | O=C1CCC2(CCN(c3ncc(F)cn3)CC2)N1CCN1CCCC1 | 10.5%
22 | COc1cccc(NC(=O)C(C)Cn2cc(Cl)cn2)c1 (configuration not stated) | -1.47%
23 | O=C(O)c1ccn(COc2c(Cl)cccc2Cl)n1 | 8.71%

Row | Compound | cytotoxicity at 10 µM
24 | O=C1CCC(=O)c2oc3ccc(Br)cc3c2N1 | 2.44%
25 | Brc1ccc2[nH]c3c(c2c1)CCCC3c1nn[nH]n1 (configuration not stated) | 4.49%
26 | CC(=O)N[C@@H]1CN(C(=O)c2cccc(C)c2)C[C@H]1O | -2.48%
27 | Cc1c(S(=O)(=O)N2CCCC2c2nnc(-c3ccsc3)o2)cnn1C (configuration not stated) | 3.04%
28 | Cc1cnc(-c2nc(NC3CC3)ncc2-c2onc(C)c2C)cn1 | -27.9%
29 | Cn1nccc1C(=O)N1CCOC(Cc2ccc(Cl)cc2)C1 (configuration not stated) | -26%
30 | CCOCC(=O)N1C[C@@H]2CC[C@H](Oc3ccccc3)[C@@H]2C1 | -16.1%
31 | Cc1nc(Nc2cnccn2)cc(C2CCCN(C(C)C)C2)n1 (configuration not stated) | -9.03%
32 | CC(SCCC(=O)NC(N)=O)c1ccccc1F (configuration not stated) | 5.87%
33 | CS(=O)(=O)NC(=O)c1ccn(-c2ccccc2Cl)n1 | -4.27%
34 | CCOc1ccc(NC(=O)Cc2cc(C)[nH]n2)cc1CO | 0.335%
35 | O=C(CCNC(=O)C1=Cc2ccccc2OC1)NCc1ccncc1 | 5.6%
36 | C[S+]([O-])CCNC(=O)N1CCN(c2cc(F)ccc2F)CC1 (configuration not stated) | -13.4%
37 | CC1COCCN1C(=O)Cc1cc(Cl)c2c(c1)OCCCO2 (configuration not stated) | -1.43%
38 | CCc1[nH]nc(NC(=O)c2cc[nH]n2)c1C | -3.98%
39 | O=C(NCCNc1cnccn1)N1CCc2ccccc2C1 | -2.73%
40 | O=S(=O)(Cc1ccccc1)c1nnc(N2CCOCC2)s1 | -4.65%
41 | Cc1oncc1NS(=O)(=O)c1c[nH]c2ncccc12 | -7.49%
42 | CS(=O)(=O)N1CCC(Oc2ccc(C#N)cc2)CC1 | -8.97%
43 | O=C(CCc1cccnc1)Nc1ccc(OCC2CCOCC2)cc1 | -6.01%
44 | CCOCC(=O)N(Cc1ccco1)c1ccc(OC)c(F)c1 | -2.75%
45 | Cc1ccc(-c2nnc(C(C)N3CCn4c(C)nnc4C3)o2)cc1 (configuration not stated) | -7.33%
46 | COc1cc(CSc2nnc(N)n2C2CC2)ccc1SC | -6.09%

Row | Compound | cytotoxicity at 10 µM
47 | Cc1ccc(Cc2sc(NC(=O)C(C)S(C)(=O)=O)nc2C)cc1 (configuration not stated) | 13.1%
48 | CC(C(=O)N1CCc2sccc2C1)N1CCC(N2CCCC2)CC1 (configuration not stated) | 10.9%
49 | CCc1nccn1CC(=O)Nc1cccc(C(=O)N(C)C)c1 | -6.77%
50 | CC(C#N)CN(C)C(=O)c1cn(-c2ccc(Br)cc2)cn1 (configuration not stated) | 13.6%
51 | NC(=O)NC(=O)CNc1cccc(C(=O)c2ccccc2)c1 | 7.95%
52 | CC(=O)N(Cc1ncc(C)o1)C1CCN(Cc2cccc(C#N)c2)C1 (configuration not stated) | 1.63%
53 | O=c1oc(-c2cccs2)nn1CC(O)c1ccccc1 (configuration not stated) | 21.3%
54 | CCc1ccc(C(=O)NC2CCN(c3cnn(C)c3)C2=O)o1 (configuration not stated) | -6.13%
55 | Cc1ccc(C(=O)N2CCN(CCCSCC#N)CC2)o1 | -11.1%
56 | CCN(C(c1cccnc1)c1ccc2c(c1)CCO2)S(C)(=O)=O (configuration not stated) | -8.28%
57 | Cc1cnn(CC2CCCN2C(=O)CCc2c(C)noc2Cl)c1 (configuration not stated) | -8.31%
58 | O=C(c1ncccn1)N1C[C@H]2CCC[C@@]2(COCC2CCOCC2)C1 | -1.11%
59 | CCc1cccc(NC(=O)CCN2CC=C(c3cnn(C)c3)CC2)c1 | 1.2%
60 | COc1cccc(CC(C)NCC(=O)Nc2ccccc2C)c1 (configuration not stated) | -1.62%
61 | CNc1ncccc1C(=O)N1CCC2(CCN(C)C2)CC1 | 0.521%
62 | COc1ncccc1CN1CCN(c2noc(C(C)C)n2)CC1 | 10.5%
63 | CC(NC(=O)c1cc(=O)n(C)c(=O)n1C)c1ccccc1-n1cccn1 (configuration not stated) | -9.47%
64 | CS(=O)(=O)N1CCc2[nH]nc(Cc3cccs3)c2C1 | 1.44%
65 | N[C@@H]1CC[C@H](C(=O)NCc2ccc3nonc3c2)C1 | -5.35%
66 | O=C(c1cc(=O)n(-c2ccccc2)[nH]1)N1CCOCC(O)C1 (configuration not stated) | -0.205%
67 | CCC(C(=O)NCC1=CCCN(C)C1)c1ccccc1 (configuration not stated) | -2.65%
68 | O=C(N1CCOCC(O)C1)C1(c2ccc(Cl)cc2)CCC1 (configuration not stated) | -4.24%
69 | CCCN1CCCn2nc(CNC(=O)CC(C)n3ccnc3C)cc2C1 (configuration not stated) | -9.4%

Row | Compound | cytotoxicity at 10 µM
70 | C=C(C)CNC(=O)C1CCCN(C2CCN(C(C)C)CC2)C1 (configuration not stated) | -0.454%
71 | COCCN1CCN(C(=O)c2cc(C(C)C)on2)[C@H]2CS(=O)(=O)C[C@H]21 | -12%
72 | Cc1ccccc1Oc1ncccc1CNS(C)(=O)=O | -22.1%
73 | Cc1ccc(C)c(C(C(=O)O)N2CCCN(Cc3ccccn3)CC2)c1 (configuration not stated) | -15.6%
74 | CN1N=C(C(=O)N2CCCC(CCc3c(F)cccc3F)C2)CCC1=O (configuration not stated) | -7.41%
75 | CCC(C(=O)NC)N(c1cccc(C)c1)S(C)(=O)=O (configuration not stated) | -11.8%
76 | CCC(=O)N1CCC(O)(c2ncc(OC)nc2OC)CC1 | 3.03%
77 | O=C1CN(c2ccc(CNC(=O)NCC3CCOC3)cc2)CCN1 (configuration not stated) | -1.96%
78 | CC(C)C(Sc1nccn1C1CC1)C(=O)NCc1cccnc1 (configuration not stated) | -5.83%
79 | CC(C)Cc1cc(NC(=O)c2ccccc2F)n(C)n1 | -6.48%
80 | c1ccc(Cc2noc(CN3CCc4c(ncn4C4CC4)C3)n2)cc1 | 2.1%
81 | N#Cc1cccc(OCCN2CCOC(Cn3cccn3)C2)c1 (configuration not stated) | -1.3%
82 | Cc1ccc(-c2nc(CNC3CCc4ncnn4C3)no2)cc1 (configuration not stated) | -1.43%
83 | O=C(CCNc1ncccn1)N1CCC(Nc2cccnn2)CC1 | -12.9%
84 | Cc1cnn(-c2ccc(C(=O)N3CCCC(n4ccnc4C)C3)cc2)c1 (configuration not stated) | -9.99%
85 | CC(=O)N(Cc1ncc(C(C)C)o1)C1CCN(Cc2ccno2)C1 (configuration not stated) | -11.1%
86 | Cc1nc2n(n1)CC(NCc1nc(-c3ccccn3)no1)CC2 (configuration not stated) | -12.4%
87 | O=C(c1ccc2c(c1)COC2)N1CCCC(n2cncn2)C1 (configuration not stated) | -20.6%
88 | Cc1csc(NC(=O)CN2CCCC(Cn3nc(C)nc3C)C2)n1 (configuration not stated) | -3.95%
89 | CC(C)(C)c1cccc(OCC(=O)NS(=O)(=O)c2cccnc2)c1 | -12.5%
90 | Cn1cc(Cl)cc1C(=O)N1CCCN(Cc2nccn2C)CC1 | -6.04%
91 | Cc1ccc(C(=O)Nc2cn[nH]c2)cc1F | -14.7%
92 | CN(C)c1ccc(C(=O)N2CCCC(n3cncn3)C2)nn1 (configuration not stated) | 0.47%

Row | Compound | cytotoxicity at 10 µM
93 | COc1cc(Cl)ccc1CNC(=O)N1CCC(n2cncn2)CC1 | -0.861%
94 | Cc1nc(CNC(=O)Cn2nc(-c3ccc(F)cc3)oc2=O)cs1 | 1.12%
95 | CCOc1ccnc(N2CCN(C(=O)c3cccnc3O)CC2)n1 | -6.51%
96 | CC(=O)Nc1nc(C(=O)N2CCCC2c2noc(C)n2)cs1 (configuration not stated) | -9.55%
97 | O=C(c1cnc(-c2cccs2)s1)N1CCCC(n2cccn2)C1 (configuration not stated) | -10.8%
98 | O=S(=O)(NCCN1CCCCC1Cn1cncn1)c1ccccc1 (configuration not stated) | -9.12%
99 | CC(NC(=O)NCCOc1ccc(F)c(F)c1)c1nncn1C (configuration not stated) | -0.192%
100 | O=C1CC2(CCCNC2)C(=O)N1Cc1cccc(F)c1 (configuration not stated) | 3.56%
101 | Cn1cc(CN2CCOC(c3cccc(-c4cncnc4)n3)C2)cn1 (configuration not stated) | 4.74%
102 | c1csc(CN2CC3(CCN(Cc4ccsc4)C3)C2)n1 | -2.65%
103 | CNC(=O)[C@H]1C[C@@H]2CN(S(=O)(=O)c3ccc(C)c(F)c3)C[C@@H]2N1C | -3.03%
104 | COc1cc(N2CCC3(CC2)CC(N2CCOCC2)C3)ncn1 | -6.81%
105 | CCn1nnc2c1C(COC)CN(Cc1cccs1)C2 (configuration not stated) | -16.5%
106 | CCCS(=O)(=O)N1CCC2(CC1)CN(c1ccccn1)CCO2 | 6.66%
107 | COCCN1C[C@@H]2CN(Cc3ccc(F)cc3)C[C@@H]2C1=O | -0.744%
108 | CNC(=O)[C@@H](C1CCCCC1)N1CCC[C@H]1C(=O)NCCN1CCCC1 | -4.31%
109 | COc1ccccc1CN1C[C@@H]2CN(C(C)=O)CCO[C@@H]2C1 | -102%
110 | CS(=O)(=O)N1CCOCC2(CN(Cc3ccsc3)CCO2)C1 (configuration not stated) | -11.7%
111 | O=C1CCC2(CCCN(C(=O)Cc3cccnc3)C2)N1 (configuration not stated) | 6.88%
112 | O=C(c1cccc(Cl)c1)N1CCCC2(CCCNC2)C1 (configuration not stated) | -152%
